Assay outcomes (PubChem BioAssay)
Rows were chosen to be rich in hits. Some 3.7% of all compounds tested hit in one or more screens of this group.
hERG rescue: compounds protecting human hERG from proarrhythmic drug block; CHO-hERG, FluxOR thallium flux, dofetilide IC70 present; Q12809; 0.51% of 310,000 active; activation (rescue from dofetilide block), less the hit threshold, % at 10 µM;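 active means activation above the mean of controls blocked by dofetilide plus 5 SD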;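 further: thallium influx through hERG after potassium depolarization seen as dye fluorescence rise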
KCNQ1 inh: blocks the human KCNQ1 potassium channel; P51787; CHO-K1 KCNQ1, FluxOR thallium flux fluorescence; active compounds read high; B-score at 10 µM; 1.3% of 310,000 active; AID 2642;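 active means compounds whose thallium flux B-score, printed positive for inhibition, exceeds three library SD while starting fluorescence stays within three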;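 further: channel opened by potassium depolarization with thallium stimulus after 20 min compound exposure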
Target sequence (P51787 whole entry, looked up): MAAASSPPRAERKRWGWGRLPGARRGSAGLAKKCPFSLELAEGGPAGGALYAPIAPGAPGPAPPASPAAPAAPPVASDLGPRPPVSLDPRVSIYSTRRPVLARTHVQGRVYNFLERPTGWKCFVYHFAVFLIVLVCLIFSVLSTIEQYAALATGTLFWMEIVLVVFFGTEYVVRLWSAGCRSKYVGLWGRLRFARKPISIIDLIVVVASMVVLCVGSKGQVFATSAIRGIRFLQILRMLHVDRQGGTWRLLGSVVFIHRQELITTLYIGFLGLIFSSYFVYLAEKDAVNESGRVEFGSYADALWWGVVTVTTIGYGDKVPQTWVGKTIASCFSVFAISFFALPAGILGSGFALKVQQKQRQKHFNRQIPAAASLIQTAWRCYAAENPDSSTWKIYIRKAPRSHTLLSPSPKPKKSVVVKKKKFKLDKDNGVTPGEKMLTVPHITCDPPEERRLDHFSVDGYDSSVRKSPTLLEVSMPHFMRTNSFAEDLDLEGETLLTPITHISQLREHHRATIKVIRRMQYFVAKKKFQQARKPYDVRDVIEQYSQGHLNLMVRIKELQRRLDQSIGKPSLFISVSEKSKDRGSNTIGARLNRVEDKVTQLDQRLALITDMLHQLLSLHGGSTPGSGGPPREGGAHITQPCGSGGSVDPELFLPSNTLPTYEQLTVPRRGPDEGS
Kir21 block: blocks the mouse Kir2.1 inward-rectifier potassium channel; P35561; HEK293-Kir2.1, FluxOR thallium flux fluorescence; active compounds read low; B-score at 10 µM; 0.85% of 310,000 active; AID 1672;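 active means fluorescence ratio B-score at or below minus 3 SD of library scores, with starting-brightness B-score within 2 SD, cut at about -4.2 in these data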;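 further: channel flux triggered by added potassium and thallium sulfate stimulus; B-score of peak minus minimum fluorescence over baseline after thallium stimulus; more negative B-score means stronger Kir2.1 block with less thallium influx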
KCNK9 block: blocks the human KCNK9 two-pore domain potassium channel. Q9NPC2. HEK293 KCNK9, FluxOR thallium flux fluorescence; active compounds read low. B-score at 10 µM. 1.2% of 310,000 active;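 active means ratio B-score over 3 SD below the library mean, with starting fluorescence within 5 SD of its mean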;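 further: negative B-score means less thallium flux so channel inhibition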
KCNQ1 pot: human KCNQ1 channel potentiation or activation. P51787. CHO-K1 KCNQ1, thallium flux FluxOR fluorescence; active compounds read high. B-score at 10 µM. 0.35% of 310,000 active;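 active means fluorescence ratio B-score, a plate-corrected score, at least three library SD, with initial intensity B-score within 5 SD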
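Material: CHO-K1 cells stably expressing KCNQ1. Medium: assay buffer for compound exposure, DMSO matched across wells. Reagent: K+/Tl+ depolarizing stimulus. Compound dosing: single-concentration screen. Times: 37 °C overnight plating, 90-min dark dye load, 20-min compound pretreatment. Technique: FluxOR Tl+ flux fluorescence.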
KCNK3 block: human KCNK3 channel inhibition, primary screen. O14649. CHO-KCNK3 thallium flux, FluxOR fluorescence; active compounds read low. B-score at 10 µM. 0.84% of 340,000 active;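 active means B-score under library mean minus 4 SD, starting fluorescence ratio at most library mean plus 5 SD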;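 further: more negative B-score means stronger inhibition of thallium flux through KCNK3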
* marks the source's active call; other numbers are inactive results; i = inactive; . = not tested or not shown.

SMILES	hERG rescue	KCNQ1 inh	Kir21 block	KCNK9 block	KCNQ1 pot	KCNK3 block
OC[C@H]1O[C@H](OC[C@H]2O[C@H](OC[C@H]3O[C@H](O[C@]4(CO)O[C@H](CO)[C@@H](O)[C@@H]4O)[C@H](O)[C@@H](O)[C@@H]3O)[C@H](O)[C@@H](O)[C@H]2O)[C@H](O)[C@@H](O)[C@H]1O	-3.3	i	-0.06	i	32*	i
Cc1cccc2c1cnn2C(=O)CCC(=O)N1CCC(C)CC1	-4.8	i	0.27	i	i	i
CCOC(=O)N1CCN(c2nc3ccccc3nc2C(C#N)C(=O)NCCc2ccccc2)CC1 (stereo unspecified)	-13.9	8*	0.38	i	i	i
CCOC(=O)[C@@H]1[C@H]2COc3ccccc3[C@@H]2N2C(=O)N(c3ccc(Cl)cc3)C(=O)[C@]12C	-8.7	i	-1.54	i	i	i
O=C(NC1CC1)c1ccc2c(c1)C1C3CCC(C3)C1C(c1ccccc1)N2 (stereo unspecified)	5.2*	i	-0.56	i	i	i
CCc1ccc(C2CC(=O)N3CN(c4ccccc4)CSC3=C2C#N)cc1 (stereo unspecified)	-1.8	i	-0.36	i	i	i
COC(=O)C1=C(Nc2ccccc2NS(=O)(=O)c2ccc(C(F)(F)F)cc2Cl)CSC1	-11.2	6*	-0.02	i	i	i
CCCOc1ccc(C(=O)NNC(=S)NC(=O)c2cccs2)cc1	8.8*	i	-0.39	i	38*	i
O=[N+]([O-])c1c(C(Cl)Cl)nn(-c2ccccc2)c1N1CCCC1	-13.7	i	-0.37	i	i	i
O=C(N/C(=C/c1ccc2c(c1)OCO2)C(=O)N1CCOCC1)c1cccs1	8.2*	i	1.09	i	i	i
O=C(COC(=O)c1cccc(S(=O)(=O)NCc2ccccc2)c1)c1ccccc1	-7.6	i	0.04	i	i	i
Cc1ccc(C(=O)C(C)N2C(=O)NC(C)(c3ccccc3)C2=O)cc1 (stereo unspecified)	-8.2	i	0.01	i	i	i
CCCCCCNC(=O)C(C#N)c1nc2ccccc2nc1N1CCOCC1 (stereo unspecified)	-2.3	7*	-0.67	-6.77*	i	i
COc1cc(CNC2CCCC2)cc(Cl)c1OCc1ccccc1F	-15.3	i	-4.65*	i	i	i
Cc1ccc(/C(O)=C/C(=O)C(=O)NNC(=O)C(O)(c2ccccc2)c2ccccc2)cc1	0.6	i	0.07	i	13*	i
O=C(CN1CCCC1c1cccs1)Nc1cc(S(=O)(=O)N2CCCCC2)ccc1Cl (stereo unspecified)	.	.	.	.	.	i
Cc1ccc(-n2c(SCc3ccc([N+](=O)[O-])cc3)nc3ccccc3c2=O)cc1	-12.3	i	0.45	i	i	i
COc1ccc(-c2csc(NC(=S)NC(=O)c3ccco3)n2)cc1	-3.3	i	1.44	i	8*	i
COc1ccccc1NC(=O)C1CCCN1C(=O)Nc1ccc(F)cc1 (stereo unspecified)	-0.2	i	-1.17	i	i	i
CN(c1ccc(C(=O)NCc2ccc3c(c2)OCO3)cc1)S(=O)(=O)c1ccccc1	-12.4	i	-0.52	i	i	i
N=c1c2c(ncn1CCCO)Oc1ccc3ccccc3c1C2c1ccccc1 (stereo unspecified)	-10.9	i	-4.24*	i	i	i
O=c1c2cc(Cl)ccc2nc(-c2ccccc2)n1O	11.3*	i	-0.02	i	8*	i
O=C(Nc1ccc(N2CCCC2)c(S(=O)(=O)Nc2cccc(C(F)(F)F)c2)c1)c1cccs1	-7.8	i	-0.26	-6.98*	i	i
CCCCC(=O)Nc1nc(C)c(-c2csc(Nc3ccccc3OC)n2)s1	-8.8	i	0.98	i	i	i
O=C(c1cc(C(=O)NCCc2ccccc2)c(=O)n(CCc2ccccc2)c1)c1cc(Cl)ccc1O	-14.3	10*	0.48	i	i	i
SMILES	hERG rescue	KCNQ1 inh	Kir21 block	KCNK9 block	KCNQ1 pot	KCNK3 block
COc1ccc(C(O)(C2CCCCC2)C(CN2CCOCC2)c2ccccc2)cc1 (stereo unspecified)	-12.6	i	-0.02	i	i	i
Cc1onc(-c2ccccc2)c1CNC(=O)C1COc2ccccc2O1 (stereo unspecified)	-9.5	i	-5.43*	i	i	i
CS(=O)(=O)n1nc(-c2ccc(Cl)cc2)nc1N	-7.9	i	0.73	i	i	i
Cc1ccc(S(=O)(=O)N2CCC(C(=O)OCc3c(C)noc3C)CC2)cc1C	-3.4	i	-2.09	i	i	i
CCOC(=O)c1ccc(NC(=O)CN2C(=O)NC3(CCCCCCC3)C2=O)cc1	.	.	.	.	.	i
O=C(c1ccco1)N1CCN(C(=O)N2c3ccccc3Sc3ccccc32)CC1	-10.8	i	0.05	i	i	i
CCCCc1c(C)nc2ccc(Br)cc2c1SCCC#N	-9.5	i	0.15	-7.68*	i	.
O=C(/C=C/c1ccccc1)CC(O)(c1ccccc1)C(F)(F)F (stereo unspecified)	-9.7	i	-6.29*	i	i	i
Cc1ccc(C(C)C)c(OCCNC(=S)Nc2cccc3ccccc23)c1	-9.2	8*	-0.84	i	i	i
COc1ccccc1N(CC(=O)NCCN1CCOCC1)S(=O)(=O)c1ccc(C)cc1	-3.7	i	1.66	i	i	i
CCCOc1ccc(C(=O)NNC(=S)NC(=O)c2ccccc2)cc1	16.8*	i	0.88	i	34*	i
O=C(Nc1ncc(Br)s1)C(Cc1ccccc1)n1cccc1 (stereo unspecified)	11.1*	i	-1.54	i	31*	i
COc1ccc(C)cc1C1=Nc2ccccc2C1(C)C	-5.5	i	-4.97*	i	i	i
Cc1ccc(C)c(C(=O)CC2(O)C(=O)N(C)c3ccccc32)c1 (stereo unspecified)	-8.9	i	-1.19	i	i	i
Cc1noc(C)c1COC(=O)COc1cccc2c1OC(C)(C)C2	-8.0	i	-5.52*	i	i	i
Clc1ccc(-c2csc(N3CCOCC3)n2)cc1	-8.5	i	-0.11	i	i	i
COc1cc(/C=N/N2C(=O)CSC2=S)cc(Br)c1O	.	.	.	.	.	-9.36*
O=C1C(=NO)CC(c2ccccc2)N1c1ccccc1 (stereo unspecified)	.	.	.	.	.	i
CCOc1cccc(CN(C)CC2CCCN(CCc3ccc(Cl)cc3)C2)c1O (stereo unspecified)	-4.7	i	-7.33*	i	i	i
Cc1ccc(CC(=O)Nc2ccccc2-c2ccccc2)cc1C	-6.8	i	-3.1	i	i	i
CNCc1ccccc1Sc1ccc(O)c(O)c1	-1.7	i	-6.49*	i	i	i
NS(=O)(=O)c1ccc(Nc2ncccc2[N+](=O)[O-])cc1	4.6*	i	-1.13	i	i	i
COCCCNCCCOc1ccc(C(C)(C)c2ccccc2)cc1	-9.1	i	-8.21*	i	i	i
